Source: ChEMBL document CHEMBL5149991 (J Med Chem, 2021)

What was measured:
[1] = biological target: T1, D(3) dopamine receptor (Homo sapiens, UniProt P35462); assay: Agonist activity at human D3 receptor stably expressed in HEK293T cells co-expressing ElucN-betaarr2 hD3R-ElucC by beta-arrestin2 recruitment assay; assay type: functional, cell-based
[2] = biological target: T1, D(3) dopamine receptor; assay: Displacement of [3H]N-methylspiperone from human D3 receptor stably expressed in HEK293T cells co-expressing luciferase and CEK incubated for 140 mins by radioligand competition binding based assay; assay type: cell-based
[3] = biological target: D(1A) dopamine receptor (Homo sapiens, UniProt P21728); assay: Displacement of [3H]SCH23390 from human D1 receptor stably expressed in HEK293T cells co-expressing luciferase and CEK incubated for 60 mins by scintillation counting analysis; assay type: cell-based
[4] = biological target: T2, Muscarinic acetylcholine receptor M4 (Homo sapiens, UniProt P08173); assay: Displacement of [3H]N-methylscopolamine from human muscarinic acetylcholine M4 receptor stably expressed in CHO cells by radioligand competition binding based analysis; assay type: cell-based
T2 sequence (P08173 whole entry): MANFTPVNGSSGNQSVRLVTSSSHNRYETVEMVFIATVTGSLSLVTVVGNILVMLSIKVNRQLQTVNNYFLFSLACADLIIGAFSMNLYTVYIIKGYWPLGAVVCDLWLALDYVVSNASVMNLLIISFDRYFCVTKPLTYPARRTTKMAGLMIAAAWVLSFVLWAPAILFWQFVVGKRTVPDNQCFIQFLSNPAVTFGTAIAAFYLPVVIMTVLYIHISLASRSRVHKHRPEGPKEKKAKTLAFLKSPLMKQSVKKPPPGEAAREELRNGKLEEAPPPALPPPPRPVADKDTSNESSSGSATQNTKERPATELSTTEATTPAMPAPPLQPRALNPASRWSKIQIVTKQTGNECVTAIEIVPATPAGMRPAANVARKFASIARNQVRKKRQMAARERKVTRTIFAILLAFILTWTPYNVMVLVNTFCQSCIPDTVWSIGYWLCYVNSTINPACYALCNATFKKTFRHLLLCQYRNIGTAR
Outline: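 Whole CHO cells stably expressing hM1–hM5, competed against [3H]N-methylscopolamine. Kd/applied concentrations in nM: M1 0.17/0.2, M2 0.10/0.2, M3 0.12/0.2, M4 0.052/0.1, M5 0.20/0.3.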

[5] = biological target: T3, Histamine H2 receptor (Homo sapiens, UniProt P25021); assay: Agonist activity at human histamine H2 receptor stably expressed in HEK293T cells co-expressing NlucN-mGs/hH2R-NlucC assessed as induction of mini-Gs protein recruitment using furimazine as substrate measured for 45 mins by luminescence assay
[6] = biological target: T3, Histamine H2 receptor; assay: Agonist activity at human histamine H2 receptor stably expressed in HEK293T cells co-expressing ARRB2 incubated for 60 mins by beta-arrestin2 recruitment assay; assay type: functional, cell-based
[7] = Chemical stability in pH 7.4 buffer measured at 0 to 2 weeks by HPLC analysis; assay type: physicochemical; conditions: time 0-2 weeks
[8] = biological target: T3, Histamine H2 receptor; assay: Agonist activity at human histamine H2 receptor stably expressed in baculovirus infected Sf9 cell membrane co-expressing RG-Salpha S incubated for 90 mins by [35S]GTPgammaS binding based liquid scintillation counting method; assay type: functional, cell membranes
[9] = biological target: T3, Histamine H2 receptor; assay: Displacement of [3H]UR-DE257 from human histamine H2 receptor stably expressed in baculovirus infected Sf9 cell membrane co-expressing RG-Salpha S incubated for 60 mins by scintillation counting analysis; assay type: cell membranes
[10] = biological target: Histamine H2 receptor (Cavia porcellus) (UniProt P47747); assay: Agonist activity at guinea pig histamine H2 receptor stably transfected in HEK293T cells co-expressing NlucN-mGs/gpH2R-NlucC assessed as maximum efficacy at 100 uM by mini-G protein recruitment assay relative to histamine; assay type: functional, cell-based
[11] = biological target: Histamine H2 receptor (Cavia porcellus) (UniProt P47747); assay: Agonist activity at histamine H2 receptor in spontaneous beating guinea pig right atrium assessed as increase in heart beat at 30 uM relative to histamine; assay type: functional, tissue-based; conditions: Right cardiac atrium

T3 sequence (P25021 whole entry): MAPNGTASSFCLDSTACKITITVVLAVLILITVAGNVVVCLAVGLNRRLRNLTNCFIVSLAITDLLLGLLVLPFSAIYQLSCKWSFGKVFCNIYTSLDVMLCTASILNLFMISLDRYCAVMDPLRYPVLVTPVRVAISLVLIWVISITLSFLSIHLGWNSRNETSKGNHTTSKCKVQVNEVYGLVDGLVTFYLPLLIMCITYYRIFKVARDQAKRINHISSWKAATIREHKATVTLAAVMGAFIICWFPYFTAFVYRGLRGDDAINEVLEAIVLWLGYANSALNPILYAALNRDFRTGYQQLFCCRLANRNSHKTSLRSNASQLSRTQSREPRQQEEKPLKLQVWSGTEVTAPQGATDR
Chain of D(1A) dopamine receptor (P21728 whole entry): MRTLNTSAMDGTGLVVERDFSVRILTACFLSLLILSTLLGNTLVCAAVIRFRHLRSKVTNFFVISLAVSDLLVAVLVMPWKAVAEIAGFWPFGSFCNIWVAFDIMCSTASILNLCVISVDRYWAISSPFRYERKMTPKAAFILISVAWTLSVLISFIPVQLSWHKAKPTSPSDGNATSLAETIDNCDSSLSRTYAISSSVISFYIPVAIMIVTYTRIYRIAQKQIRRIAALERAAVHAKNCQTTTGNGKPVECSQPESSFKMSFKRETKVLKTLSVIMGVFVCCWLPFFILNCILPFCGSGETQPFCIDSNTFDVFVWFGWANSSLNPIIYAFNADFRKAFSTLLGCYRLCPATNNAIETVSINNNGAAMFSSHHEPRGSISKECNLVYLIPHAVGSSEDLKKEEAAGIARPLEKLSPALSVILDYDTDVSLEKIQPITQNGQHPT
T1 sequence (P35462 whole entry): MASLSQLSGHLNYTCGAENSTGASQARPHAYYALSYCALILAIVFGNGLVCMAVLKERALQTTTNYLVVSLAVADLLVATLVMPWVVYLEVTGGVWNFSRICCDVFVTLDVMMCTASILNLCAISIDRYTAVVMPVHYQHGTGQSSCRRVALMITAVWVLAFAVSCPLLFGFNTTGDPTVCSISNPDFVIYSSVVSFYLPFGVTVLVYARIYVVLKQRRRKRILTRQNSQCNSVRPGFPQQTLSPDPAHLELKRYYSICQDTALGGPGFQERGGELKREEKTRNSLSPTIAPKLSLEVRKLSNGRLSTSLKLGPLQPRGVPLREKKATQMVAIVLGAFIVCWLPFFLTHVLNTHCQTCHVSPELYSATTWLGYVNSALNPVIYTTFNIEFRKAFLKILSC
Chain of Histamine H2 receptor (Cavia porcellus) (P47747 whole entry): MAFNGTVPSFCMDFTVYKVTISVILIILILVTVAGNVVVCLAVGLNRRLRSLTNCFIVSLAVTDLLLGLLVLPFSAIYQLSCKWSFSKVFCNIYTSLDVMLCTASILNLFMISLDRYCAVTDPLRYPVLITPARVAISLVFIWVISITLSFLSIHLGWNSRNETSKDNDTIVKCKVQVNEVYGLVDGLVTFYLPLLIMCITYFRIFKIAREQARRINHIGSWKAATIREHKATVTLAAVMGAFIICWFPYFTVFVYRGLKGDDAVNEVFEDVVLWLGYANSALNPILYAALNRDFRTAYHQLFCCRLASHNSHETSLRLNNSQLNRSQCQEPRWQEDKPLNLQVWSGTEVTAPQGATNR

Row | Compound | EC50 [1] [nM] | Ki [2] [nM] | Kd [3] [nM] | Ki [3] [nM] | Kd [4] [nM] | pKi [4] | EC50 [5] [nM] | EC50 [6] [nM] | Stability [7] | EC50 [8] [nM] | Ki [9] [nM] | Emax [10] [%] | Emax [11] [%]
1 | N/C(=N\C(=O)NCc1ccccc1)NCCCc1nnc(N)s1 | 1200 | 2630 | 0.23 | 1380 | 0.052 | > 5.5 |  |  |  |  |  |  | 
2 | CCCCCNC(=O)/N=C(\N)NCCCc1sc(N)nc1C |  |  | 0.23 | 257 | 0.052 | < 5 |  |  |  |  |  |  | 
3 | CCCCCNC(=O)/N=C(\N)NCCCc1nnc(N)s1.O=C(O)C(F)(F)F.O=C(O)C(F)(F)F |  |  | 0.23 | 2450 | 0.052 | < 5 | 5.75 | 234 | Stable | 25.7 | 3.02 |  | 
4 | C[C@@H](NC(=O)/N=C(\N)NCCCc1ncn[nH]1)c1ccccc1 | > 10000 | > 10000 | 0.23 | 2190 | 0.052 | > 5 | 25.7 | 324 |  |  | 53.7 | 86 | 115
